Compound activity from PubChem BioAssay.
PHOSPHO1 block – PubChem AID 1565. 1.1% of 290,000 active. inhibition, % at 13.3 µM. recombinant PHOSPHO1, absorbance phosphatase assay; in the data active = inhibition above about 60%
Runt-SMMHC FRET – inhibitors of RUNX1 Runt–CBFb-SMMHC binding, primary screen, biochemical, FRET, Cerulean-Runt, Venus-CBFb-SMMHC, uHTS; Runt-related transcription factor 1 (Homo sapiens) + Core-binding factor subunit beta …; Cerulean-Runt/Venus-CBFb-SMMHC FRET ratio 530/480, 1 h; inhibition, % at 20 µM; 0.74% of 220,000 active; AID 1434, 2008;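 active = mean inhibition across duplicate retests at 20 µM reaching about 50%, limit read from the data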;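 note: inhibitors lower the FRET ratio by blocking Runt binding to CBFb-SMMHC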
RanGTP-Imp inh – inhibitors of RanGTP-importin-beta interaction, primary screen, biochemical, FRET, CFP-Ran, YFP-importin-beta, homogeneous | inhibition, % (concentration not given with the values) | cell-free CFP-Ran/YFP-importin-beta FRET ratio | 1.1% of 300,000 active | Ran GTPase (GTP-bound) - importin-beta complex;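 active = more than half of the replicate wells show a fall in the fluorescence ratio signal beyond about 16%, limit read from the data, passing the limit was not always enough; inconclusive = exactly half of the replicate wells pass the set limit; inactive = fewer than half of replicates pass the limit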
Runt-CBFb FRET – inhibitors of RUNX1 Runt–CBFb binding, primary screen, biochemical, FRET, Cerulean-Runt, Venus-CBFb, uHTS | Cerulean-Runt/Venus-CBFb FRET ratio 530/480, 1 h | inhibition, % at 20 µM | Runt-related transcription factor 1 (Homo sapiens) + Core-binding factor subunit beta … | 0.46% of 220,000 active;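 active = inhibition over about 50% at 20 µM in the single-dose screen, limit read from the data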
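Assay system: Cerulean-tagged RUNX1 Runt domain (FRET donor) fusion protein / Amount: 100 nM each of Venus-CBFb and Cerulean-Runt domain / Medium: Tris buffer pH 7.5 with salts and BSA / Also added: Venus-CBFb 100 nM / Schedule: 1 h complex formation plus 1 h compound treatment, room temperature / Signal: FRET fluorescence / Read-out: loss of energy transfer signal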
HMGR II inh – inhibitors of E. faecalis class II HMGR, primary screen, biochemical, Enterococcus faecalis; HMG-CoA reductase (Enterococcus faecalis, mvaE); purified E. faecalis HMGR, NADPH absorbance 340 nm kinetic; inhibition, % at 10 µM; 0.41% of 190,000 active; AID 1066, 2008;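 active = inhibition above a set limit, the median over all tested compounds plus 3 SD, cut at about 9.5% in these data; inconclusive = no clear call, values can overlap the other calls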;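 note: enzyme runs in reverse so mevalonate oxidation gives rising NADPH absorbance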
Wee1 stabilizer – Wee1 degradation inhibitors, primary screen, cell-based, HeLa, Wee1K328M-luciferase, luminescence; AID 1321, 2008; 1.2% of 220,000 active; Wee1-like protein kinase (Homo sapiens), P30291; reporter increase, % at 5 µM; HeLa Luc-Wee1K328M stability; 100% = proteasome inhibitor MG132 effect;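 active = activation above the mean of all tested compounds plus 3 SD, set per screening run, cut at about 8.8% in these data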;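 note: cells exposed to compound for 20 h before luminescence read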
Target sequence (P30291 whole entry K328M): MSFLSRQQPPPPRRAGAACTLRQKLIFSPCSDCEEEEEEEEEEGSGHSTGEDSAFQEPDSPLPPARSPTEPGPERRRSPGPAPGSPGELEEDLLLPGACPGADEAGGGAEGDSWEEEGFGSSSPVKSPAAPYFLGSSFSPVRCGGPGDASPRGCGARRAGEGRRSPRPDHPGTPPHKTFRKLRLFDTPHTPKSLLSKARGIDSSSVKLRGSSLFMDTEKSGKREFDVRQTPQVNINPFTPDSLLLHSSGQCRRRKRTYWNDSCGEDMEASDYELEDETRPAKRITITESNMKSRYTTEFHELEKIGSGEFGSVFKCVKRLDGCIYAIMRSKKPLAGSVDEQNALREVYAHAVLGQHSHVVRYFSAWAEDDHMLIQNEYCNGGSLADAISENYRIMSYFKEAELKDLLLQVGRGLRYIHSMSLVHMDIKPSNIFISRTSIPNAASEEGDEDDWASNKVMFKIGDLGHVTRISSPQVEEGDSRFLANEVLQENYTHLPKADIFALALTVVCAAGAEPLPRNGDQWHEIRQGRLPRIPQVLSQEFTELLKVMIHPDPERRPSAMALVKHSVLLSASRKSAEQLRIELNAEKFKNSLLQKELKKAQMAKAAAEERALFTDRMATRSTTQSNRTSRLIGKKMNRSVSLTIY
A number is an active result. In the library only some 3.4% were active in any assay of this set; here they are far more common.

Screening CSc1c(C#N)c(N)nc2sc(C(=O)c3ccccc3)c(N)c12 returned PHOSPHO1 block inactive, Runt-SMMHC FRET inactive, RanGTP-Imp inh inactive, Runt-CBFb FRET inactive and Wee1 stabilizer inactive.
Screening O=C(O)c1ccc2c(c1)C(=O)/C(=C\c1ccco1)C2=O returned PHOSPHO1 block inactive, Runt-SMMHC FRET inactive, RanGTP-Imp inh inactive, Runt-CBFb FRET inactive, HMGR II inh inactive and Wee1 stabilizer inactive.
For CCC(=O)Oc1ccc2c(C)c(Cl)c(=O)oc2c1 the results were PHOSPHO1 block inactive, Runt-SMMHC FRET 127.2, RanGTP-Imp inh 25.2, Runt-CBFb FRET 82.6, HMGR II inh inactive and Wee1 stabilizer inactive.
`COc1ccccc1NC(=O)CNC(=O)c1ccccc1` gave PHOSPHO1 block inactive, Runt-SMMHC FRET inactive, RanGTP-Imp inh inactive, Runt-CBFb FRET inactive, HMGR II inh inactive and Wee1 stabilizer inactive.
`O=S(=O)(Nc1nc2ccccc2nc1N1CCN(c2ccccn2)CC1)c1ccc(Cl)cc1` gave PHOSPHO1 block inactive, Runt-SMMHC FRET 104.4, Runt-CBFb FRET inactive, HMGR II inh inactive and Wee1 stabilizer inactive.
Screening O=C(c1ccccc1)c1cnc[nH]1 returned PHOSPHO1 block inactive, Runt-SMMHC FRET inactive, RanGTP-Imp inh inactive, Runt-CBFb FRET inactive and Wee1 stabilizer inactive.
Screening COc1ccc(S(=O)(=O)N(NC2=NS(=O)(=O)c3ccccc32)C(=O)C(C)C)cc1 returned PHOSPHO1 block inactive, Runt-SMMHC FRET inactive, RanGTP-Imp inh inactive, Runt-CBFb FRET inactive, HMGR II inh 11 and Wee1 stabilizer inactive.
CCOc1ccccc1NC(=O)c1cc2ccccc2oc1=O was read as PHOSPHO1 block inactive and RanGTP-Imp inh inactive.
`NC(=O)C(CC(=O)O)NC(=O)[C@@H]1CCOc2c(I)cc([N+](=O)[O-])cc2C(=O)N[C@@H](CCC(=O)O)C(=O)N[C@@H](CO)C(=O)N1` (some centres undefined) gave PHOSPHO1 block inactive, Runt-SMMHC FRET inactive, Runt-CBFb FRET inactive, HMGR II inh inactive and Wee1 stabilizer 8.8.
`Cc1nc(N)c(C#N)c(-c2cccnc2)c1-c1ccccc1` gave PHOSPHO1 block inactive and RanGTP-Imp inh inactive.
Screening CC(C)(C)OC(=O)N1CCN(c2ccc(NC(=O)c3ccco3)cc2)CC1 returned PHOSPHO1 block inactive and RanGTP-Imp inh inactive.
Screening CCOC(=O)CCc1c(C)c2ccc(OCC)c(C)c2oc1=O returned PHOSPHO1 block inactive, Runt-SMMHC FRET inactive, RanGTP-Imp inh inconclusive, Runt-CBFb FRET inactive, HMGR II inh inactive and Wee1 stabilizer inactive.
`O=C(CN1CCN(Cc2ccc3c(c2)OCO3)CC1)c1c[nH]c2ccccc12` gave PHOSPHO1 block 84, Runt-SMMHC FRET inactive, RanGTP-Imp inh inactive, Runt-CBFb FRET inactive, HMGR II inh inactive and Wee1 stabilizer inactive.
For CCn1cc(S(=O)(=O)Nc2cc(C(=O)OC)ccc2C)cn1 the results were PHOSPHO1 block inactive and RanGTP-Imp inh 32.1.
`CN(C)CCNC(=O)CN1C(=O)COc2ccc(C(C)(C)C)cc21` gave PHOSPHO1 block inactive, Runt-SMMHC FRET inactive, RanGTP-Imp inh inactive, Runt-CBFb FRET inactive, HMGR II inh inactive and Wee1 stabilizer inactive.
CC(C)(C)c1cc[n+](-c2[nH]c(=O)sc2/C=N/N=C(\[O-])c2cccnc2)cc1 was read as PHOSPHO1 block inactive and RanGTP-Imp inh inactive.
Screening O=C(Nc1ccc2c(c1)OCCO2)c1ccc(Br)cc1 returned PHOSPHO1 block inactive and RanGTP-Imp inh inactive.
COc1cc(-c2ccc3c(=O)c4ccccc4n(C)c3c2)cc(OC)c1OC was read as PHOSPHO1 block inactive and RanGTP-Imp inh 57.
For CCCn1c(C)nnc1SCC(=O)NC1CCCCC1 the results were PHOSPHO1 block inactive and RanGTP-Imp inh inactive.
For CCOC(=O)C1(CCCc2ccccc2)CCN(C(=O)CCC2=NNC(=O)CC2)CC1 the results were PHOSPHO1 block inactive, Runt-SMMHC FRET inactive, RanGTP-Imp inh inactive, Runt-CBFb FRET inactive, HMGR II inh inactive and Wee1 stabilizer 11.
Screening Fc1ccc(NC(=S)NCc2cccnc2)cc1 returned PHOSPHO1 block inactive, Runt-SMMHC FRET inactive, RanGTP-Imp inh 93.3, Runt-CBFb FRET inactive, HMGR II inh inactive and Wee1 stabilizer inactive.
`O=C(CSc1nccc(=O)[nH]1)Nc1cccc(S(=O)(=O)N2CCOCC2)c1` gave PHOSPHO1 block inactive, Runt-SMMHC FRET inactive, RanGTP-Imp inh inactive, Runt-CBFb FRET inactive, HMGR II inh inactive and Wee1 stabilizer inactive.
For CC(C)OC(=O)NC(C)(C)COC(=O)Nc1cccc(Cl)c1 the results were PHOSPHO1 block inactive, Runt-SMMHC FRET inactive, RanGTP-Imp inh inactive, Runt-CBFb FRET inactive, HMGR II inh 16 and Wee1 stabilizer inactive.
Screening COCCCn1c(-c2ccc(S(=O)(=O)N3CCOCC3)cc2)csc1=Nc1ccccc1 returned PHOSPHO1 block 69.1, Runt-SMMHC FRET inactive, RanGTP-Imp inh inactive, Runt-CBFb FRET inactive, HMGR II inh inactive and Wee1 stabilizer inactive.
`CCN(CC)CCN1C(=O)C(O)=C(C(=O)c2ccc(C)o2)C1c1ccccn1` (centres undefined) gave RanGTP-Imp inh 29.0 and Wee1 stabilizer inactive.
CCC1=NN2C(=N)/C(=C\c3ccc(SCc4ccco4)o3)C(=O)N=C2S1 was read as PHOSPHO1 block 83, Runt-SMMHC FRET inactive, RanGTP-Imp inh inactive, Runt-CBFb FRET inactive, HMGR II inh inactive and Wee1 stabilizer inactive.
Screening Cc1cc(NC(=O)c2ccccc2Cl)no1 returned PHOSPHO1 block inactive, Runt-SMMHC FRET inactive, RanGTP-Imp inh inactive, Runt-CBFb FRET inactive, HMGR II inh inactive and Wee1 stabilizer inactive.
`CCc1n[nH]c(=S)n1/N=C/c1ccc2c(c1)OCO2` gave PHOSPHO1 block 102.6, Runt-SMMHC FRET inactive, RanGTP-Imp inh inactive, Runt-CBFb FRET inactive, HMGR II inh inactive and Wee1 stabilizer inactive.
For CN(C)c1cccc2c1c(NC(=O)c1ccc(F)cc1)nn2C the results were PHOSPHO1 block 62, Runt-SMMHC FRET inactive, RanGTP-Imp inh inactive, Runt-CBFb FRET inactive and Wee1 stabilizer inactive.
Cc1cccc(C(=O)N/N=C2\CS(=O)(=O)N(C)c3ccsc32)c1 was read as PHOSPHO1 block inactive, Runt-SMMHC FRET inactive, RanGTP-Imp inh inconclusive, Runt-CBFb FRET inactive and Wee1 stabilizer inactive.
